Measured values collected from several papers.
Each line is one published result; the experiments were not run side by side.
Target: Phosphatidylinositol 4,5-bisphosphate 3-kinase catalytic subunit gamma isoform (PIK3CG, Homo sapiens, UniProt P48736)

SMILES	assay	setting	remaining binding
COc1ncc2cc3ccccc3nc2c1C#N	cell-free assay, competition with immobilised ligand	5 µM	100%
COCCOc1nc(-c2ccc(Cl)nc2)nc2c1CN(C(=O)c1ncn3ccccc13)CC2	cell-free assay, competition with immobilised ligand	0.1 µM	100%
COc1cnc(Nc2cccc(S(N)(=O)=O)c2)nc1N1CCN(c2ccccc2)CC1	binding, competition with immobilised ligand	1 µM	94%
CCN1CCN(Cc2ccc(C(=O)Nc3ccc(C)c(Oc4ccc5c(c4)CC(=O)N5)c3)cc2C(F)(F)F)CC1	binding, competition with immobilised ligand	1 µM	93%
Cn1cc(Cl)c2c(Oc3c(F)cc(Nc4cc(Cl)nc(N)n4)cc3F)ccnc21	cell-free assay, competition with immobilised ligand	0.1 µM	82%
Cc1cnn2ncc(-c3ccnc(N(C)C)n3)c2c1	binding	1 µM	47%
Cc1cnc(Nc2ccc(C(=O)N3CCC(N4CCCC4)CC3)cc2)nc1-c1cc2ccccc2s1	binding, competition with immobilised ligand	1 µM	81%
F[C@@H]1CCN(c2nccc(-c3cnn4ncccc34)n2)C1	binding	1 µM	100%
COC(=O)Nc1nc2ccc(C(=O)c3ccccc3)cc2[nH]1	cell-free assay, competition with immobilised ligand	10 µM	18%
CC(C)CC(=O)N1CCc2nc(-c3ccc(Br)cc3)nc(N(C)Cc3ccccc3)c2C1	cell-free assay, competition with immobilised ligand	0.1 µM	100%
C[C@@H]1CCN(c2nccc(-c3cnn4ncccc34)n2)C1	binding	1 µM	58%
N#Cc1ccccc1CSc1nnc2c(n1)[nH]c1ccccc12	binding, competition with immobilised ligand	10 µM	100%
CN(C)c1ncc(F)c(-c2cnn3ncccc23)n1	binding	1 µM	90%
O=C(Nc1c[nH]nc1C(=O)NC1CCNCC1)c1cc(F)cc(F)c1	binding, competition with immobilised ligand	1 µM	100%
COc1cnc(Nc2cccc(S(N)(=O)=O)c2)nc1N1CCN(c2ccccc2)C(=O)C1	binding, competition with immobilised ligand	1 µM	34%
O=C(c1ccc(Nc2nccc(-c3cc4ccccc4s3)n2)cc1)N1CCC(N2CCCC2)CC1	binding, competition with immobilised ligand	1 µM	27%
C[C@@]1(Cc2ccc(C#N)cc2)C(=O)N(c2cc(Cl)cc(Cl)c2)c2ncc(C(=O)NC3(c4nc(C5CCC5)no4)CC3)n21	cell-free assay, competition with immobilised ligand	1 µM	95%
C[C@@H](c1ccc(-n2cnc3c(N)ncnc32)cc1)N1CCc2nn(C)c(Cc3ccccc3)c2C1=O	binding, competition with immobilised ligand	0.1 µM	85%
FC(F)(F)c1ccc2c(c1)nc(-c1cccnc1)n2C1CC1	cell-free assay, competition with immobilised ligand	1 µM	92%
O=C(c1ccc(Nc2ncc(Cl)c(-c3ccc(Cl)s3)n2)cc1)N1CCC(N2CCCC2)CC1	binding, competition with immobilised ligand	1 µM	90%
N[C@H]1CCN(c2nccc(-c3cnn4ncccc34)n2)C1	binding	1 µM	100%
CCCCN(CCCC)C(=O)CN1C[C@H](c2cc(OC)c3c(c2)OCO3)[C@@H](C(=O)O)[C@@H]1CC(C)(C)CCC	cell-free assay, competition with immobilised ligand	1 µM	76.9%
CN(C)c1nccc(-c2cnc3ncccn23)n1	binding	1 µM	39%
C[C@@H](c1cccc(C#N)c1)n1cc(Cl)cc(C(N)=O)c1=N	cell-free assay, competition with immobilised ligand	1 µM	100%
